Assay results from different studies.
Protocols differ between the studies behind these lines.
Target: Vascular endothelial growth factor receptor 3 (FLT4, Homo sapiens, UniProt P35916)

SMILES | observed | mode | technique | concentration | endpoint | value
CN(C(=O)c1ccccc1)c1cc(N(C)c2ccc3c(c2)CCc2ccc(C(=O)NCCN4CCOCC4)cc2C3=O)ccc1F | cell-free assay | – | competition with immobilised ligand | 1 µM | remaining binding | 87%
CCOc1cc(-c2nncn2C)ccc1Nc1ncc2cc(C)nc(NCC(C)(C)C)c2n1 | enzyme activity | inhibitor | FRET | 1 µM | inhibition | 23%
O=C(Nc1cccnn1)N1CCC(=Cc2cccc(Oc3ccc(C(F)(F)F)cn3)c2)CC1 | cell-free assay | – | competition with immobilised ligand | 1 µM | remaining binding | 80%
Cc1ccc(C(=O)NCc2ccsc2)cc1C#Cc1cn(C(C)C)c2ncnc(N)c12 | enzyme activity | inhibitor | – | 1 µM | activity vs control | -1%
O=C(O)[C@H]1[C@H](Cn2nnc3ccccc3c2=O)CC[C@@H]1C(=O)c1ccc(OCCC2CCOCC2)cc1 | cell-free assay | – | competition with immobilised ligand | 1 µM | remaining binding | 81%
CNC(=O)c1cc(Oc2ccc(NC(=O)Nc3ccc(Cl)c(C(F)(F)F)c3)cc2)ccn1 | cell-free assay | – | – | 0.5 µM | remaining signal | 43%
C[C@@H]1CN(c2cc(-c3n[nH]c4ccc(OC5(C)CC5)cc34)ncn2)C[C@H](C)O1 | cell-free assay | – | competition with immobilised ligand | 0.1 µM | remaining binding | 100%
COc1cc2ncnc(Nc3ccc(Oc4ccccc4)c(C)c3C)c2cc1OC | enzyme activity | inhibitor | – | 1 µM | inhibition | 12%
Clc1ccc(Nc2nnc(Cc3ccncc3)c3ccccc23)cc1 | cell-free assay | – | – | 0.5 µM | remaining signal | 62.8%
Cc1ccc(C(=O)Nc2ccc(CN3CCN(C)CC3)c(C(F)(F)F)c2)cc1C#Cc1cnc2cccnn12 | cell-free assay | – | – | 23.5 nM | remaining signal | 35%
Cc1sc(C(=O)NC2COC2)cc1-n1cc(NC(=O)Nc2c(F)cccc2Cl)cn1 | enzyme activity | inhibitor | – | 10 µM | remaining activity | 79.2%
O=C1Nc2ccc(Cl)cc2C1=Cc1cc(Cl)c(O)c(Cl)c1 | cell-free assay | – | – | 0.5 µM | remaining signal | 87.3%
O=C(Nc1cnn(-c2csc(C(=O)NC3COC3)c2)c1)Nc1c(F)cccc1Cl | enzyme activity | inhibitor | – | 5 µM | remaining activity | 86.2%
CCCCN(CCCC)C(=O)CN1C[C@H](c2cc(OC)c3c(c2)OCO3)[C@@H](C(=O)O)[C@@H]1CC(C)(C)CCC | cell-free assay | – | competition with immobilised ligand | 1 µM | remaining binding | 100%
CC(C)(C)c1nc2c(s1)c1nc(N)ncc1c1ccc(NS(=O)(=O)c3c(F)cccc3F)c(F)c12 | enzyme activity | inhibitor | radiometric | 1 µM | remaining activity | 76%
Cc1cnc(NC2CCOCC2)nc1-n1cnc(C(=O)NC(CN)c2cc(F)cc(Cl)c2)c1 (centres unmarked) | enzyme activity | inhibitor | radiometric | 1 µM | remaining activity | 107%
CCN(CC)c1ccc(C2=NNC(=O)CC2C)cc1[N+](=O)[O-] (centres unmarked) | enzyme activity | inhibitor | – | 10 µM | remaining activity | 111%
O=C1NC(=O)c2cc(Nc3ccc(F)cc3)c(Nc3ccc(F)cc3)cc21 | cell-free assay | – | – | 0.5 µM | remaining signal | 102%
CC(=O)N1CCC(c2ccc(C(=O)NC(=N)N)cc2C(F)(F)F)CC1 | cell-free assay | – | competition with immobilised ligand | 1 µM | remaining binding | 89%
COc1cc2nccc(Oc3ccc(NC(=O)c4c5n(n(-c6ccc(F)cc6)c4=O)CCCC5)cc3)c2cc1OC | enzyme activity | inhibitor | – | 0.1 µM | inhibition | 47%
